Tests used:
[1] = target: Epidermal growth factor receptor (Homo sapiens, UniProt P00533); experiment: Inhibition of tyrosine phosphorylation activity of the epidermal growth factor receptor (EGFR) tyrosine kinase from human A-431 carcinoma cell-shed membrane vesicles
Swiss 3T3 (Mus musculus) = experiment: Inhibition of Swiss 3T3 Mouse fibroblast proliferation
[2] = target: Epidermal growth factor receptor (Mus musculus, UniProt Q01279); experiment: Inhibition of epidermal growth factor receptor (EGFR-mediated tyrosine autophosphorylation in mouse fibroblasts.
Procedure, shortened: (§1)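 Confluent Swiss 3T3 fibroblasts were pretreated 2 h with graded compound concentrations, then stimulated 5 min with EGF or PDGF. Monolayers were lysed in boiling Laemmli buffer and resolved on 4–20% SDS gels. Blots were probed with antiphosphotyrosine antibody (1 μg/mL) and [¹²⁵I]protein A, and receptor autophosphorylation was quantified by densitometry. IC50 is 50% inhibition of autophosphorylation.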

[3] = target: Platelet-derived growth factor receptor (Mus musculus, UniProt P05622+P26618); experiment: Inhibition of PDGF receptor autophosphorylation in mouse fibroblasts; assay type: protein-complex assay; procedure, shortened: as §1
K562 = experiment: Inhibition of K562 chronic myelogenous leukemia cell proliferation; assay type: functional, cell-based; conditions: Homo sapiens
Procedure, shortened: (§2)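 Cells kept in dMEM/F12 (50:50) with 10% fetal bovine serum. 2 × 10⁴ cells were seeded into wells holding compound dilutions in DMSO and exposed for 72 h at 37 °C under 5% CO₂. Growth was read by electronic cell count. IC50 is the concentration giving 50% growth inhibition, as the mean of two separate duplicate determinations.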

A-431 = experiment: Inhibition of A431 human epidermoid carcinoma cell proliferation; assay type: functional, cell-based; procedure, shortened: as §2
KG-1 = experiment: Inhibition of kg1A acute myelogenous leukemia cell proliferation; assay type: functional, cell-based; conditions: Homo sapiens; procedure, shortened: as §2

Epidermal growth factor receptor (Homo sapiens, UniProt P00533), sequence (P00533 whole entry): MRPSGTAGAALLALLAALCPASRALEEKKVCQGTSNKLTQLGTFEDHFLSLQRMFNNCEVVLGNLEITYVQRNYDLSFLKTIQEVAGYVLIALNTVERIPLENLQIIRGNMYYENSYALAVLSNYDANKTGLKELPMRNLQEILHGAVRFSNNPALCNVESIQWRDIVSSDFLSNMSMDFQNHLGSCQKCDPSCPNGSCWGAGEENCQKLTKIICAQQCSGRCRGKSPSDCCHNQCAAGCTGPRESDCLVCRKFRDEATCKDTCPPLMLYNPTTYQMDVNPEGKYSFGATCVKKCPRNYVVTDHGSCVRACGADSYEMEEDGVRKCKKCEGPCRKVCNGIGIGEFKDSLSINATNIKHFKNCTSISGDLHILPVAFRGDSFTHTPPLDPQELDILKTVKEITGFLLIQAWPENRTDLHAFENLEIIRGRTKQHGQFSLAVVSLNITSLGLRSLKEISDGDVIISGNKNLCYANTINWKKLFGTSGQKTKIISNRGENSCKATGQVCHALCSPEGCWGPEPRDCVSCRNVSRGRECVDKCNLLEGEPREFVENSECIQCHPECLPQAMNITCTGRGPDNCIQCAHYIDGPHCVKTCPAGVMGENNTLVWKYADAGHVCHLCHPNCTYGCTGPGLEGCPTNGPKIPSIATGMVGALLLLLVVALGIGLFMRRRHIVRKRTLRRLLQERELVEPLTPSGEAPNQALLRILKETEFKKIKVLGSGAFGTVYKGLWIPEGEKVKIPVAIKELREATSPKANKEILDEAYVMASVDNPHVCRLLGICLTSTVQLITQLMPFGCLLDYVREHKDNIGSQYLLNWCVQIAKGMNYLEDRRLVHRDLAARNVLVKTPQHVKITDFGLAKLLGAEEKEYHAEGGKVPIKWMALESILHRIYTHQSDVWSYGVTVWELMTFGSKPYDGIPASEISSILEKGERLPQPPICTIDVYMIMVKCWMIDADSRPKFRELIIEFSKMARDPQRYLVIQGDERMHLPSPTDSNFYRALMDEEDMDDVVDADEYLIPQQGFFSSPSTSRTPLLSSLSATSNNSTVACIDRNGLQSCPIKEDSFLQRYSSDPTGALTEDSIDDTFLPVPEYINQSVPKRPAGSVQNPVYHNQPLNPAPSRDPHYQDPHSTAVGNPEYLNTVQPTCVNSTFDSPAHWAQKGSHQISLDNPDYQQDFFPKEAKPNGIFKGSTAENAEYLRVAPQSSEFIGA
Epidermal growth factor receptor (Mus musculus, UniProt Q01279), sequence (Q01279 whole entry): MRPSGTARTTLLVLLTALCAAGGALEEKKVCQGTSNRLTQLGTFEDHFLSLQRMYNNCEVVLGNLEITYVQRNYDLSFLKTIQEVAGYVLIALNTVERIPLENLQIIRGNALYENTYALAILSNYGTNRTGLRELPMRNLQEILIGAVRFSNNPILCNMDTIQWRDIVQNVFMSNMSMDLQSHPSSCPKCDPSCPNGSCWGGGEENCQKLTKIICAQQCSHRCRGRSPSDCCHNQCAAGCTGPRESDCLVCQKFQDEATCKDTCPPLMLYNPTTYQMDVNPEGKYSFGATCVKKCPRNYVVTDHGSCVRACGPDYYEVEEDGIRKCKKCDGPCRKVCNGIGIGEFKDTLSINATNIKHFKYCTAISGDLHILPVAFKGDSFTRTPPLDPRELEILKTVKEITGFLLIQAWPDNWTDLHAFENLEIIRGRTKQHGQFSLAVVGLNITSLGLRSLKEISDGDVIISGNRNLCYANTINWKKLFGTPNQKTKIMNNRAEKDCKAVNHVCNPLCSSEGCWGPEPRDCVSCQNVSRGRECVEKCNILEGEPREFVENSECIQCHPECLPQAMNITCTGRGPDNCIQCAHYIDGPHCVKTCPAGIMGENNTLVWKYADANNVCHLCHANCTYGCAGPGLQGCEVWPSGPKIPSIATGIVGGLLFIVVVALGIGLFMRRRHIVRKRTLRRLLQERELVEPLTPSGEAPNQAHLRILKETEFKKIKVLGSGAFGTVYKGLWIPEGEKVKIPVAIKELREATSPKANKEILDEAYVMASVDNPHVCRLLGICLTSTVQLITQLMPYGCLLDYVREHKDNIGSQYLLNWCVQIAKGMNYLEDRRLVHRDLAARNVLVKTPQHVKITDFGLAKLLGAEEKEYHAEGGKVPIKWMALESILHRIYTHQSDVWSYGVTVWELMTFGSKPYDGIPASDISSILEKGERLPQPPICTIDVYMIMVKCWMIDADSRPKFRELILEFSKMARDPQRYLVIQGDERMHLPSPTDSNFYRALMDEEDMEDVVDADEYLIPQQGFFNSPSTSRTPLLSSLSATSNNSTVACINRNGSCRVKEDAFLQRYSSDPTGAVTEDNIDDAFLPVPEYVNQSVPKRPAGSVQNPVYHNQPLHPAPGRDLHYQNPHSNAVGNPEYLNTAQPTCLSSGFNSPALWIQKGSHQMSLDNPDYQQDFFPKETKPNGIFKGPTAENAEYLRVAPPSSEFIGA

| SMILES | IC50 [1] | IC50 (Swiss 3T3 (Mus musculus)) | further results |
| --- | --- | --- | --- |
| CC(=O)Oc1cccc2c(C(=O)Nc3ccccc3)c(SSc3c(C(=O)Nc4ccccc4)c4cccc(OC(C)=O)c4n3C)n(C)c12 | 9.9 µM |  |  |
| Cn1c(SSc2c(C(=O)Nc3ccccc3)c3cccc(Cl)c3n2C)c(C(=O)Nc2ccccc2)c2cccc(Cl)c21 | > 100 µM |  |  |
| Cc1cccc2c1c(C(=O)Nc1ccccc1)c(SSc1c(C(=O)Nc3ccccc3)c3c(C)cccc3n1C)n2C | > 100 µM | 4 µM |  |
| COc1cccc2c(C(=O)Nc3ccccc3)c(SSc3c(C(=O)Nc4ccccc4)c4cccc(OC)c4n3C)n(C)c12 |  | 24 µM | IC50 [2]: > 100 µM; IC50 [3]: > 100 µM |
| Cn1c(SSc2c(C(=O)Nc3ccccc3)c3cc(O)ccc3n2C)c(C(=O)Nc2ccccc2)c2cc(O)ccc21 | 40.5 µM |  |  |
| Cn1c(SSc2c(C(=O)Nc3ccccc3)c3c(Cl)cccc3n2C)c(C(=O)Nc2ccccc2)c2c(Cl)cccc21 | 100 µM |  |  |
| COc1cccc2c1c(C(=O)Nc1ccccc1)c(SSc1c(C(=O)Nc3ccccc3)c3c(OC)cccc3n1C)n2C | > 100 µM | 1.9 µM |  |
| COc1ccc2c(c1)c(C(=O)Nc1ccccc1)c(SSc1c(C(=O)Nc3ccccc3)c3cc(OC)ccc3n1C)n2C | > 100 µM | 20 µM |  |
| Cn1c(SSc2c(C(=O)Nc3ccccc3)c3ccc(Cl)cc3n2C)c(C(=O)Nc2ccccc2)c2ccc(Cl)cc21 | > 100 µM |  |  |
| Cn1c(SSc2c(C(=O)Nc3ccccc3)c3ccccc3n2C)c(C(=O)Nc2ccccc2)c2ccccc21 | 10 µM | 12 µM | IC50 [2]: > 100 µM; IC50 [3]: > 100 µM; IC50 (K562): 18 µM; IC50 (A-431): 14 µM; IC50 (KG-1): 12 µM |
| CC(=O)Oc1cccc2c1c(C(=O)Nc1ccccc1)c(SSc1c(C(=O)Nc3ccccc3)c3c(OC(C)=O)cccc3n1C)n2C | 20 µM |  |  |
| Cc1ccc2c(c1)c(C(=O)Nc1ccccc1)c(SSc1c(C(=O)Nc3ccccc3)c3cc(C)ccc3n1C)n2C | > 100 µM | 22 µM |  |
| COc1ccc2c(C(=O)Nc3ccccc3)c(SSc3c(C(=O)Nc4ccccc4)c4ccc(OC)cc4n3C)n(C)c2c1 |  | 17 µM | IC50 [3]: > 100 µM |
| Cn1c(SSc2c(C(=O)Nc3ccccc3)c3cc(C(F)(F)F)ccc3n2C)c(C(=O)Nc2ccccc2)c2cc(C(F)(F)F)ccc21 | > 100 µM |  |  |
| CN1C(=S)C(C(=O)Nc2ccccc2)c2cc(Cl)ccc21 (centres undefined) | > 100 µM |  |  |
| CN1C(=S)C(C(=O)Nc2ccccc2)c2ccccc21 (centres undefined) |  | 64 µM | IC50 [2]: > 100 µM; IC50 [3]: 17 µM; IC50 (K562): 32 µM; IC50 (A-431): 15 µM; IC50 (KG-1): 38 µM |
| CN1C(=S)C(C(=O)Nc2ccccc2)c2cccnc21 (centres undefined) | > 100 µM |  |  |
| Cn1c(SSc2c(C(=O)Nc3ccccc3)c3cccnc3n2C)c(C(=O)Nc2ccccc2)c2cccnc21 |  | 10 µM | IC50 [2]: > 25 µM; IC50 [3]: > 25 µM |
| Cn1c(SSc2c(C(=O)Nc3ccccc3)c3cccc(O)c3n2C)c(C(=O)Nc2ccccc2)c2cccc(O)c21 | 100 µM |  |  |
| CN1C(=S)C(C)(C(=O)Nc2ccccc2)c2ccccc21 (centres undefined) | > 100 µM |  |  |
| Cn1c(SSc2c(C(=O)Nc3ccccc3)c3cc(F)ccc3n2C)c(C(=O)Nc2ccccc2)c2cc(F)ccc21 | > 100 µM |  |  |
| CC(=O)Oc1ccc2c(C(=O)Nc3ccccc3)c(SSc3c(C(=O)Nc4ccccc4)c4ccc(OC(C)=O)cc4n3C)n(C)c2c1 | > 100 µM |  |  |
| Cc1cccc2c(C(=O)Nc3ccccc3)c(SSc3c(C(=O)Nc4ccccc4)c4cccc(C)c4n3C)n(C)c12 | > 100 µM |  |  |
| Cn1c(SSCc2ccccc2)c(C(=O)Nc2ccccc2)c2ccccc21 | > 100 µM |  |  |
| Cn1c(SSc2c(C(=O)Nc3ccccc3)c3cc([N+](=O)[O-])ccc3n2C)c(C(=O)Nc2ccccc2)c2cc([N+](=O)[O-])ccc21 | 5 µM |  |  |
| Cc1ccc2c(C(=O)Nc3ccccc3)c(SSc3c(C(=O)Nc4ccccc4)c4ccc(C)cc4n3C)n(C)c2c1 | > 100 µM | 96 µM |  |
| Cn1c(SSc2ccccc2)c(C(=O)Nc2ccccc2)c2ccccc21 | > 100 µM |  |  |
| CSc1c(C(=O)Nc2ccccc2)c2ccccc2n1C | > 100 µM |  |  |

Reference: ChEMBL document CHEMBL1127560, “Tyrosine kinase inhibitors. 3. Structure-activity relationships for inhibition of protein tyrosine kinases by nuclear-substituted derivatives of 2,2'-dithiobis(1-methyl-N-phenyl-1H-indole-3-carboxamide)” (J Med Chem, 1994)
